Results from ChEMBL document CHEMBL1148485, “Synthesis and biological evaluation of new selective cytotoxic cyclolignans derived from podophyllotoxin” (J Med Chem, 2004).

Test system: HT-29
Test: In vitro cytotoxicity against HT-29 (human colon carcinoma) cell line.
Format: functional, cell-based
Details: Homo sapiens, HT-29
COC(=O)[C@@H]1C(/C=N/c2ccccc2O)=Cc2cc3c(cc2C1c1cc(OC)c(OC)c(OC)c1)OCO3 (stereo partly drawn) showed an IC50 of 970 nM. For COC(=O)[C@@H]1C(/C=N/c2cncnc2N)=Cc2cc3c(cc2C1c1cc(OC)c(OC)c(OC)c1)OCO3 (stereo partly drawn), the IC50 was 23 nM.

Test system: SK-MEL-28
Test: Tested in vitro for antineoplastic activity against MEL-28 (human melanoma) tumor cell line
Format: functional, cell-based
Details: not given
Summary of the method: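 MEL-28 cells seeded at 2 × 10^4 cells/well in MEM–10% FCS containing graded compound concentrations. Incubated 4 days at 37 °C, 10% CO2, 98% humidity. Stained with crystal violet and inhibition judged against untreated controls, which were kept in exponential growth. Mean of duplicate wells.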
Compound COC(=O)[C@@H]1C(/C=N/c2ccccc2O)=Cc2cc3c(cc2C1c1cc(OC)c(OC)c(OC)c1)OCO3 (stereo partly drawn) has an IC50 greater than 9700 nM. COC(=O)[C@@H]1C(/C=N/c2cncnc2N)=Cc2cc3c(cc2C1c1cc(OC)c(OC)c(OC)c1)OCO3 (stereo partly drawn) gave an IC50 of 1000 nM.

Test system: A549
Test: In vitro cytotoxicity against A-549 (human lung carcinoma) cell line.
Format: functional, cell-based
Details: Homo sapiens, A549
With COC(=O)[C@@H]1C(/C=N/c2ccccc2O)=Cc2cc3c(cc2C1c1cc(OC)c(OC)c(OC)c1)OCO3 (stereo partly drawn) the IC50 was greater than 9700 nM. With COC(=O)[C@@H]1C(/C=N/c2cncnc2N)=Cc2cc3c(cc2C1c1cc(OC)c(OC)c(OC)c1)OCO3 (stereo partly drawn) the IC50 was 23 nM.

Test system: P388
Test: Tested in vitro for antineoplastic activity against P-388 (lymphoid neoplasm from DBA/2 mouse) tumor cell line
Format: functional, cell-based
Details: not given
Summary of the method: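 P-388 cells seeded at 1 × 10^4 cells/well in MEM–10% FCS containing graded compound concentrations. Incubated 4 days at 37 °C, 10% CO2, 98% humidity. Inhibition scored by inverted microscopy against untreated controls, which were kept in exponential growth. Mean of duplicate wells.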
COC(=O)[C@@H]1C(/C=N/c2cncnc2N)=Cc2cc3c(cc2C1c1cc(OC)c(OC)c(OC)c1)OCO3 (stereo partly drawn) showed an IC50 of 1900 nM.

Test system: not listed separately
Test: Selectivity index is the ratio of IC50 of P-388 cell line to that of HT-29
Format: functional
Details: not given
COC(=O)[C@@H]1C(/C=N/c2cncnc2N)=Cc2cc3c(cc2C1c1cc(OC)c(OC)c(OC)c1)OCO3 (stereo partly drawn) showed a Selectivity index of 83.
